Results as given in ChEMBL document CHEMBL1765085, “Cytotoxic and apoptosis-inducing activities of triterpene acids from Poria cocos” (J Nat Prod, 2011).
pIC50: −log10 of the molar value. The source made the active and inactive calls. The rule behind the calls is not given here.

What was measured:
HL-60 [1] = assay: Cytotoxicity in human HL60 cells assessed as cell viability after 48 hrs by MTT assay; type: functional, cell-based; details: HL-60, 48 h
In short: (§1)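 Growth conditions: RPMI 1640 for HL60, CRL1579, NIH:OVCAR-3, SK-BR-3, DU145 and PANC-1; D-MEM for A549; MEM for WI-38; all with 10% FBS and antibiotics, 37 °C, 5% CO2. Seeded at 3 × 10^3 cells/well (OVCAR-3 1 × 10^4), then treated 48 h with 10^-4 to 10^-6 M. MTT for 3 h, formazan dissolved in 0.04 M HCl/2-propanol, A570/630. IC50 (50% growth inhibition) from triplicates.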

SK-BR-3 = assay: Cytotoxicity in human SK-BR-3 cells assessed as cell viability after 48 hrs by MTT assay; type: functional, cell-based; details: SK-BR-3, 48 h; in short: as §1
HL-60 [2] = assay: Cell cycle arrest in human HL60 cells assessed as accumulation at Go/G1 phase at 30 uM after 24 hrs by flow cytometry (reference value: 51.4%); type: functional
In short: (§2)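 Cells seeded at 1 × 10^5 per sample for HL60 and 1.5 × 10^5 for A549, then exposed to 30 μM for 0, 24 or 48 h. After a PBS wash, DNA was stained with Nim-DAPI for 10 min at room temperature. Phase distribution was read by flow cytometry, with the sub-G1 (fragmented DNA) fraction taken as the apoptosis index. Values are means of three experiments.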

HL-60 [3] = assay: Cell cycle arrest in human HL60 cells assessed as accumulation at sub-G1 phase at 30 uM after 48 hrs by flow cytometry (reference value: 3.0%); type: functional; in short: as §2
A549 [4] = assay: Cell cycle arrest in human A549 cells assessed as accumulation at sub-G1 phase at 30 uM after 24 hrs by flow cytometry (reference value: 3.1%); type: functional; in short: as §2
A549 [5] = assay: Cell cycle arrest in human A549 cells assessed as accumulation at G2/M phase at 30 uM after 24 hrs by flow cytometry (reference value: 4.9%); type: functional; in short: as §2
A549 [6] = assay: Cell cycle arrest in human A549 cells assessed as accumulation at sub-G1 phase at 30 uM after 48 hrs by flow cytometry (reference value: 3.1%); type: functional; in short: as §2
A549 [7] = assay: Cell cycle arrest in human A549 cells assessed as accumulation at S phase at 30 uM after 48 hrs by flow cytometry (reference value: 27.7%); type: functional; in short: as §2
WI-38 = assay: Cytotoxicity against human WI38 cells assessed as cell viability after 48 hrs by MTT assay; type: cell-based; details: WI-38, 48 h; in short: as §1
A549 [8] = assay: Induction of mitochondrial signal transduction pathway-mediated apoptosis in human A549 cells assessed as decrease in Bcl-2 level at 30 uM after 24 to 48 hrs by Western blot analysis; type: functional, cell-based
In short: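 A549 cells (1.5 × 10^5) were pre-incubated 24 h, then given 30 μM for 24 or 48 h. Whole-cell lysates were run on 15% SDS-PAGE, transferred to PVDF and probed overnight at 4 °C for Bax, Bcl-2 and β-actin. The Bcl-2 band was quantified by densitometry relative to untreated cells, n = 3.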

HL-60 [9] = assay: Induction of mitochondrial signal transduction pathway-mediated apoptosis in human HL60 cells assessed as increase in cleaved caspase-3 level at 30 uM after 8 hrs by Western blot analysis; type: functional, cell-based
In short: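 HL60 cells (1 × 10^6) were pre-incubated 24 h, then given 30 μM for 8 or 24 h. Whole-cell lysates were run on 15% SDS-PAGE, transferred to PVDF and probed overnight at 4 °C for procaspase and cleaved caspase-3, with β-actin as loading control.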

HL-60 [10] = assay: Induction of mitochondrial signal transduction pathway-mediated apoptosis in human HL60 cells assessed as increase in cleaved caspase-8 level at 30 uM after 8 hrs by Western blot analysis; type: functional, cell-based
In short: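 HL60 cells (1 × 10^6) pre-incubated 24 h, then exposed to 30 μM final for 8 h. Whole-cell lysates in extraction buffer, resolved on 15% SDS-PAGE, blotted to PVDF, probed overnight at 4 °C with anti-caspase-8 or anti-caspase-9 primary antibodies, β-actin as loading reference. Procaspase loss and cleaved caspase bands read.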

HL-60 [11] = assay: Induction of apoptosis in human HL60 cells assessed as viable cells at 30 uM after 24 hrs by AnnexinV/propidium iodide staining (Rvb =85.6%); type: functional; details: HL-60, 24 h, read-out: Activity
HL-60 [12] = assay: Induction of apoptosis in human HL60 cells assessed as viable cells at 30 uM after 48 hrs by AnnexinV/propidium iodide staining (Rvb =85.6%); type: functional; details: HL-60, 48 h, read-out: Activity
A549 [13] = assay: Induction of apoptosis in human A549 cells assessed as necrotic cells at 30 uM after 48 hrs by AnnexinV/propidium iodide staining (Rvb =3.4%); type: functional
A549 [14] = assay: Induction of apoptosis in human A549 cells assessed as late apoptotic cells at 30 uM after 24 hrs by AnnexinV/propidium iodide staining (Rvb =1.1%); type: functional
A549 [15] = assay: Induction of apoptosis in human A549 cells assessed as viable cells at 30 uM after 48 hrs by AnnexinV/propidium iodide staining (Rvb =91.2%); type: functional; details: A549, 48 h, read-out: Activity
A549 [16] = assay: Induction of apoptosis in human A549 cells assessed as early apoptotic cells at 30 uM after 24 hrs by AnnexinV/propidium iodide staining (Rvb =4.3%); type: functional
HL-60 [17] = assay: Induction of mitochondrial signal transduction pathway-mediated apoptosis in human HL60 cells assessed as increase in Bax level at 30 uM after 8 to 24 hrs by Western blot analysis; details: TDE = time-dependent effect
HL-60 [18] = assay: Induction of mitochondrial signal transduction pathway-mediated apoptosis in human HL60 cells assessed as decrease in Bcl-2 level at 30 uM after 8 to 24 hrs by Western blot analysis; details: TDE = time-dependent effect
A549 [19] = assay: Induction of mitochondrial signal transduction pathway-mediated apoptosis in human A549 cells assessed as increase in cleaved caspase-8 level at 30 uM after 24 to 48 hrs by Western blot analysis

C=C(CC[C@@H](CO)[C@H]1[C@H](O)C[C@@]2(C)C3=CC[C@@H](C(=C)C)[C@](C)(CCCO)C3=CC[C@]12C)C(C)C [PORICOTRIOL A]
pIC50 (HL-60 [1]): 5.72 | pIC50 (SK-BR-3): 5.92 | Activity (HL-60 [2]): 62.3% | Activity (HL-60 [3]): 38.7% | Activity (A549 [4]): 7.5% | Activity (A549 [5]): 7.5% | Activity (A549 [6]): 17.4% | Activity (A549 [7]): 6% | pIC50 (WI-38): 4.25 | Activity (A549 [8]): Active | Activity (HL-60 [9]): Active | Activity (HL-60 [10]): Active | viability at 30 µM (HL-60 [11]): 34.8% | viability at 30 µM (HL-60 [12]): 14.7% | Activity (A549 [13]): 6.3% | Activity (A549 [14]): 2.9% | viability at 30 µM (A549 [15]): 49.3% | Activity (A549 [16]): 3.5% | Activity (HL-60 [17]): tde | Activity (HL-60 [18]): tde | Activity (A549 [19]): inactive
